ChEMBL document CHEMBL1135987, “Synthesis of new dihydroindeno[1,2-c]isoquinoline and indenoisoquinolinium chloride topoisomerase I inhibitors having high in vivo anticancer activity in the hollow fiber animal model” (2002)
Calls of active or inactive are those of the source. The rule behind the calls is not given here.

How the values were obtained:
[1] = Cytotoxicity in melanoma UACC-62 cell line.; assay type: functional; details: Homo sapiens
Procedure, shortened: (§1)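 NCI screen of roughly 55 human cancer cell lines from diverse tumor origins, tested over 10^-4 to 10^-8 M. GI50 is the concentration giving 50% growth inhibition.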

[2] = Cytotoxicity in colon HCT116 cell line.; assay type: functional; details: Homo sapiens, HCT-116; procedure, shortened: as §1
[3] = Cytotoxicity in lung HOP-62 cell line.; assay type: functional; details: Homo sapiens; procedure, shortened: as §1
[4] = test system: Panel (Carcinoma cell lines); experiment: Mean graph mid point for growth inhibition of all human cancer cell lines tested.; assay type: functional; parameters: unit: µM
Procedure, shortened: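 NCI screen of roughly 55 human cancer cell lines, test range 10^-4 to 10^-8 M. Mean graph midpoint is the average GI50 over all cell lines successfully tested. GI50 values below or above the range are set to 10^-8 M or 10^-4 M.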

[5] = Cytotoxicity in breast MDA-MB-435 cell line.; assay type: functional; details: Homo sapiens; procedure, shortened: as §1
[6] = Cytotoxicity in CNS SF-539 cell line.; assay type: functional; details: Homo sapiens; procedure, shortened: as §1
[7] = Cytotoxicity in ovarian OVCAR-3 cell line.; assay type: functional; details: Homo sapiens; procedure, shortened: as §1
[8] = Cytotoxicity in prostate DU-145 cell line.; assay type: functional; details: Homo sapiens; procedure, shortened: as §1
[9] = Cytotoxicity in renal SN12C cell line.; assay type: functional; details: Homo sapiens; procedure, shortened: as §1
[10] = target: T1, DNA topoisomerase 1 (Homo sapiens) (UniProt P11387); experiment: DNA topoisomerase I mediated cleavage activity tested up to a concentration of 100 uM; Same activity as compound 1
T1 sequence (whole entry): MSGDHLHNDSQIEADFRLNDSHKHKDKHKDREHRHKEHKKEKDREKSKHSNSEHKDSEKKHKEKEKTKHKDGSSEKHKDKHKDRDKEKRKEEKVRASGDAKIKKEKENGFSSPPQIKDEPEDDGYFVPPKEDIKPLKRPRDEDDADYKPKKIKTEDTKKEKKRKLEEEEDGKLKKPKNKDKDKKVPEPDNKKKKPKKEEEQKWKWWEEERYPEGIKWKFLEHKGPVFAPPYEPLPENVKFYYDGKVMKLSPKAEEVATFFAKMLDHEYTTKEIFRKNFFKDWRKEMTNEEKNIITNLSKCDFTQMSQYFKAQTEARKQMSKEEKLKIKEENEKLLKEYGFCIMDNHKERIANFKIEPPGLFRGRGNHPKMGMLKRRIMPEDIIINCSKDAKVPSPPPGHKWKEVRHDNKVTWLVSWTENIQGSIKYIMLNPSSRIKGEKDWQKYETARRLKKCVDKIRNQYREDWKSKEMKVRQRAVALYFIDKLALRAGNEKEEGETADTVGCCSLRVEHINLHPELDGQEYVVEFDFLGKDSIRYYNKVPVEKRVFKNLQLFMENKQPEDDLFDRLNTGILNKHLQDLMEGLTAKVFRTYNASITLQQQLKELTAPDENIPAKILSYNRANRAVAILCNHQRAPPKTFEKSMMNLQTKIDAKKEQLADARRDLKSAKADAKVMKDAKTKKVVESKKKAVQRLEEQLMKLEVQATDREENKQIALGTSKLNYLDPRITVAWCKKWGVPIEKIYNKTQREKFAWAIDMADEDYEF
Procedure, shortened: (§2)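 Baculovirus-expressed human recombinant top1 was incubated with a 161 bp PvuII/HindIII fragment of pBluescript SK(-), 3'-end-labeled at the HindIII site with [α-32P]-dCTP (about 50 000 dpm per reaction), and drug up to 100 μM, for 30 min at 22 °C. Reactions were stopped with 0.5% SDS final. Products ran on denaturing 16% polyacrylamide/7 M urea gels at 51 °C. Cleavage was scored semiquantitatively (+, ++, +++) against the parent lead.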

[11] = target: T1, DNA topoisomerase 1 (Homo sapiens); experiment: DNA topoisomerase I mediated cleavage activity tested up to a concentration of 100 uM; week activity; procedure, shortened: as §2
[12] = target: T1, DNA topoisomerase 1 (Homo sapiens); experiment: DNA topoisomerase I mediated cleavage activity tested up to a concentration of 100 uM; Greater activity than compound 1; procedure, shortened: as §2
[13] = target: T1, DNA topoisomerase 1 (Homo sapiens); experiment: DNA topoisomerase I mediated cleavage activity tested up to a concentration of 100 uM; Active or inactive; procedure, shortened: as §2
[14] = target: T1, DNA topoisomerase 1 (Homo sapiens); experiment: DNA topoisomerase I mediated cleavage activity tested up to a concentration of 100 uM; procedure, shortened: as §2

Compound	GI50 [1] [µM]	GI50 [2] [µM]	GI50 [3] [µM]	MGM [4]	GI50 [5] [µM]	GI50 [6] [µM]	GI50 [7] [µM]	GI50 [8] [µM]	GI50 [9] [µM]	Activity [10]	Activity [11]	Activity [12]	Activity [13]	Activity [14]
CCCCN1C(=O)c2cc(OC)c(OC)cc2[C@H]2C(=O)c3cc4c(cc3[C@H]21)OCO4	0.61	0.11	0.45	2.14	1.6	0.32	1.4							
C/C=C(/C=O)CCN1C(=O)c2cc(OC)c(OC)cc2[C@H]2C(=O)c3cc4c(cc3[C@H]21)OCO4	0.15	0.25	0.3	0.95	4.46	0.21	7.12	0.22	0.14					
COc1cc2c3c(n(C)c(=O)c2cc1OC)-c1cc2c(cc1C3=O)OCO2				20						Same activity as compound 1				
COC(=O)CCCN1C(=O)c2cc(OC)c(OC)cc2[C@H]2C(=O)c3cc4c(cc3[C@H]21)OCO4	0.53	0.34	0.82	1.48	2.89	0.71	2.43	0.63	0.24					
COc1cc2c(cc1OC)[C@H]1C(=O)c3cc4c(cc3[C@H]1N(CCCN=[N+]=[N-])C2=O)OCO4	0.29	0.4	0.36	0.69	1.27	0.33	1.27	0.33	0.25		week activity			
COc1cc2c(cc1OC)[C@H]1C(=O)c3c(ccc4ccccc34)[C@H]1N(CCCBr)C2=O	2.39	4.02	1.44	2.95	2.25		1.97	2.46	2.35					
COc1cc2c(cc1OC)[C@H]1C(=O)c3cc4c(cc3[C@H]1N(CC(F)(F)F)C2=O)OCO4	4.12	14.4	34	6.6	7.6	7.63	7.96	7.5	7.87					
CCCN1Cc2cc(OC)c(OC)cc2[C@@H]2[C@H]1c1cc3c(cc1[C@@H]2O)OCO3	18.7	17.8	16	20.9	5.8	21.7	6.3	33.9						
CCCN1C(=O)c2cc(OC)c(OC)cc2[C@H]2C(=O)c3cc4c(cc3[C@H]21)OCO4	0.26	0.39	0.59	0.69	1.1	0.44	0.92	0.31	0.43					
CC[n+]1cc2cc(OC)c(OC)cc2c2c1-c1cc3c(cc1C2)OCO3.[Cl-]				13						Same activity as compound 1				
COc1cc2c(cc1OC)[C@H]1C(=O)c3cc4c(cc3[C@H]1N(CCCCl)C2=O)OCO4	0.02	0.16	0.08	0.11	0.33	0.02	0.36	0.03	0.02					
CCCC[n+]1cc2cc(OC)c(OC)cc2c2c1-c1cc3c(cc1C2)OCO3.[Cl-]	0.51	1.58	3.06	1.31	1.37	2.16	0.28	2.69	0.43			Greater activity than compound 1		
COc1cc2c(cc1OC)[C@H]1C(=O)c3cc4c(cc3[C@H]1N(CC#N)C2=O)OCO4	1.73	0.6	5.42	3.28	9.04	2.12	2.02	0.85	0.41					
CCN1C(=O)c2cc(OC)c(OC)cc2[C@H]2C(=O)c3cc4c(cc3[C@H]21)OCO4				0.81									inactive	
COc1cc2c(cc1OC)[C@H]1C(=O)c3cc4c(cc3[C@H]1N(CCCBr)C2=O)OCO4	0.05	0.07	0.12	0.12	0.15	0.04	0.4	0.03	0.03	Same activity as compound 1				
COc1cc2c(cc1OC)[C@H]1C(=O)c3cc4c(cc3[C@H]1N(Cc1ccccc1)C2=O)OCO4	1.84	0.54	2.93	1.18		0.38	7.17	0.55	0.39					
COc1cc2c(cc1OC)[C@H]1C(=O)c3c(ccc4ccccc34)[C@H]1N(CCCCl)C2=O	3.73	6.52	2.76	4.22	2.48	14.7	1.93	5.49	11.6					
CCC[n+]1cc2cc(OC)c(OC)cc2c2c1-c1cc3c(cc1C2)OCO3.[Cl-]	2.19	3.55	3.98	4.1	3.37	1.08	1	10.5	0.64			Greater activity than compound 1		
C=CCN1C(=O)c2cc(OC)c(OC)cc2[C@H]2C(=O)c3cc4c(cc3[C@H]21)OCO4				0.98										0
CCOC(=O)CCCN1C(=O)c2cc(OC)c(OC)cc2[C@H]2C(=O)c3cc4c(cc3[C@H]21)OCO4	3.04	1.81	2.22	7.76	16.5		22	3.07	2.07					
